Test results: the EternaBench riboswitch data

Test system: MS2 coat protein
Experiment: apparent Kd, MS2 coat protein; higher = weaker binding; RNA-MaP array; FMN 200 µM where present
How it was run: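 Stalled E. coli RNA polymerase transcribed the designs on Illumina sequencing-chip clusters. SNAP-549-labelled MS2 coat protein was titrated from 0.7 or 1.5 nM, doubling to 3 µM, without and then with constant ligand, in 100 mM Tris-HCl pH 7.5, 80 mM KCl, 4 mM MgCl2, BSA, DTT, yeast tRNA and Tween-20. Per-cluster binding curves were fitted to green signal normalised to red-channel RNA signal and control-cluster median Fmax. The apparent Kd is the median of the filtered fits.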

[1] = designed as: OFF switch for flavin mononucleotide, no ligand
[2] = ligand present: flavin mononucleotide, designed as: OFF switch for flavin mononucleotide
[3] = designed as: ON switch for flavin mononucleotide, no ligand
[4] = ligand present: flavin mononucleotide, designed as: ON switch for flavin mononucleotide

Sequence | apparent Kd [1] | apparent Kd [2] | apparent Kd [3] | apparent Kd [4]
UUAAUUAACAAGAAGGCAUACAUGAGGAUCACCCAUGUUGUACAUGGAUAAUGAGGAUAUUGCUAAUACAUGAGGAUCACCCAU | 36.5 nM | 34.3 nM | – | –
GUGUAGAUAGGAUAUGCGUGAGUCUAGCGAAGCUAGAUUCUACAUGAGGAUCACCCAUGUAGAAGGGUCUACAC | 17.2 nM | 18.5 nM | – | –
ACAUGAGGAUCACCCAUGUGAACAUAGGAUAUUGGUGAUCAGGCAUGUUAUACAGGAUAUGUCUGCGAGAAGGAUGCACGUUGC | – | – | 567 nM | 341 nM
AAAAGGCAUCGUGACAUGAGGAUCACCCAUGUGAUUUGCUCACAGGAUAUCAUGCUCACGGAGCCUGAGAAGGGUGAAAGCUAA | – | – | 28.7 nM | 54.7 nM
UCCGCUCGAGGAUAUACAUGAGGAUCACCCAUGUUUCCCUGUUGUUUGGCCUCAGGAUGUAGAAGGCGACGCUA | 18.3 nM | 23.6 nM | – | –
UACCACCGCACGGACACGCCGAGUCAGGAUAUACAUGAGGAUCACCCAUGUGAAGGCCGGCUCGUGUAGAAGGGACAGGCGUUG | 5.43 nM | 6.72 nM | – | –
GCACGAAGCUAGAAGGGCGAUUUGCACAUGAGGAUCACCCAUGUCCAACGUAGGAUAUGGCUGGCGGGAACGCAAGGUGCGCGC | – | – | 330 nM | 37.3 nM
GUAUAUAUUACAUGAGGAUCACCCAUGUCAGAACGGGUAAUCAGAAGGUAUUAUUAGAGAAAGGGUAAGGAUAUGAUUAUAUAC | – | – | 577 nM | 321 nM
AGCUACGUUUCGUAGCAGUGUCAUCGAGAAGGCCUUAUUACAUGAGGAUCACCCAUGUGGACAUGGGAGGAUAUCGAUGAUACA | – | – | 61.3 nM | 8.06 nM
GCACUGGAUGUAGGAUAUCAGGACGAUAAGUCCUGAGAAGGACAUGAGGAUCACCCAUGUGCUCAAUAACCAGUGCAUAAUAUA | 14.5 nM | 20.3 nM | – | –
CCUCCACAUGAGGAUCACCCAUGUCAGGAUAUCGUGUGUUUUUUUUCGGUCUUUCGUGCGAGAAGGGACGUCUU | 30.5 nM | 33.8 nM | – | –
CAGGUAGACUGAGGAUAUACACAAAACAGCUAGUCUAUCUAGCUGAUCACAUGAGGAUCACCCAUGUAGAAGGCAGUCUGCCUG | 19.2 nM | 55.2 nM | – | –
AAUAUGAGCUGGUAUAAACCCGAAACAUGAGGAUCACCCAUGUAGGAUAUCAGCACGAUAAGUGCUGAGAAGGACAUCCAGCUC | 14.5 nM | 14.5 nM | – | –
UACAUCGGAGGAUAUACAUGAGGAUCACCCAUGUGAGUGUAAGGGAGCGUAAGCGGGUGUAGAAGGCCGUCUUU | 58.3 nM | 49.5 nM | – | –
UUAUUUGUACAAGGAUAUCUAUUAUAUUCACAUCCUACAUGAGGAUCACCCAUGUUAUAUAUUUUAGAGAAGGUGUAUUGUCUG | – | – | 29.9 nM | 35.3 nM
AUUAAGCAGCAGGAUAUAAUUAUCUGAAGGUGGUUAGAAGGGCUGACAUGAGGAUCACCCAUGUGCUCUUCGUG | 16.2 nM | 32.2 nM | – | –
UUAUACGUUGAGGAUAUGCGAAUUAGUAUAGUUGCAGAAGGCGAUACAUGAGGAUCACCCAUGUUCAUGGGCAU | 127 nM | 243 nM | – | –
GUCGUGUGAGGAUAUGAUUAAUAGACGGGAUUGCGACUGCAUCAGAAGGCACAUGAGGAUCACCCAUGUAUGAA | 19.4 nM | 63.5 nM | – | –
UUUUAACAUGAGGAUCACCCAUGUGAGGAUAUCGAUAUUUAUAUUAAUAUUAAUAAAACGAGAAGGCACAUUUU | 71 nM | 87.2 nM | – | –

Sequence | apparent Kd [1] | apparent Kd [2] | apparent Kd [3] | apparent Kd [4]
CUCAUGUUAGGAUAUGCGCCCAGCCUAGUGGCCGGGCUCUAGCAGAAGGAACAUGAGGAUCACCCAUGUUUGCA | 62.5 nM | 18.6 nM | – | –
UGGCGACAUGAGGAUCACCCAUGUAUUUCCAGUUAAGGAUAUAGGUGCUAGCAACGGCAGCUAGAAGGUGAGAUAA | – | – | 42 nM | 58 nM
CCUUAAAUUGUAAGGAUAUUAAAGCUGCUGAGUUAUAAGAAGGUACAUGAGGAUCACCCAUGUUCGGCAGGGUC | 17.8 nM | 18.4 nM | – | –
CCGGCUGCUGUGAGGAUAUGCCUGUGGGUGCGUGGGUAGAAGGCACAUGAGGAUCACCCAUGUCCUGCGGGCCC | 123 nM | 81.8 nM | – | –
UGUCGGAGCAGAGGAUAUUACAUGAGGAUCACCCAUGUAUGAACCAAUAGCUGGAAACAGCAAUGUAAGAAGGCUGCUCCGACC | 12 nM | 153 nM | – | –
UAUAUGUAUGUAGGAUAUGGUAUAUAAAAUAUACCAGAAGGACAUGAGGAUCACCCAUGUAUGAAAUUCCAUAAUAACCGUGUA | 11.3 nM | 11 nM | – | –
UCGUGUCAUGUAGGAUAUGACACAGGAAACUGGUCAGAAGGACAUGAGGAUCACCCAUGUAAAAUGUUCAAGAAUAACGCAUGC | 78.8 nM | 161 nM | – | –
GGAUAGGACAGAGGAUAUACGUGCUAGAGAUACUAGUAAAAUUUCCUCACAUGAGGAUCACCCAUGUAGAAGGCUGUCCUAUCG | 36.1 nM | 684 nM | – | –
AAAAAGCGAGGAUAUACAUGAGGAUCACCCAUGUCAAACGGUAAGACCGCAGGAAACAGUAGAAGGCGCAAAAA | 64.3 nM | 89.6 nM | – | –
GGGCAACAUGAGGAUCACCCAUGUCAGGAUAUUGGGCCGGGCCCGAAAGGGCCCGGAACAAGAAGGGACAGCCC | 23.5 nM | 24.5 nM | – | –
AGCCAAGCAGGAUAUGCACGUAAUAACAUGAGGAUCACCCAUGUGACCGAUUUAUAUUCUGCAGAAGGGCUUGGAU | 29 nM | 118 nM | – | –
AAAGAACUAGGAUAUACAUGAGGAUCACCCAUGUGCAGCUUAACGGCUCACACCUUAUGUAGAAGGAGUGACCG | 16 nM | 19.3 nM | – | –
UGCCUGAGGCAAAGCUUUAGGUAUACAUGAGGAUCACCCAUGUAGGAUAUGGUAGGCUUUGCUUACCAGAAGGACAUGUUAAUU | 19.8 nM | 54.6 nM | – | –
AUUAUGUUAGGAUAUGCUUAUGGUGGAUAGUCCGAUAUGAUGCAGAAGGGACAUGAGGAUCACCCAUGUACUGA | 27.3 nM | 29.5 nM | – | –
UAGAAGUCAGGAUAUGCAUGGCGGGACUUGCGUCGUGGCGUGCAGAAGGGACAUGAGGAUCACCCAUGUGGAGA | 117 nM | 369 nM | – | –
UAAAUUAACAAGAAGGCUAACAUGAGGAUCACCCAUGUUGUACAUGGAUAUAGAGGAUAUUGAUAAUAAUUUUUUAUCAUAAUU | 17.6 nM | 16.5 nM | – | –
CCGCAAAAGCAGGAUAUCGUAUCGGAUACGAUACGAGAAGGGUUUACAUGAGGAUCACCCAUGUUCCUUAGCGG | 31.5 nM | 36 nM | – | –
GGAUCGAAUGUGAGGAUAUACCACUGGAUACAGUGGUAGAAGGCACAUGAGGAUCACCCAUGUCCUUACGAUCC | 96.5 nM | 319 nM | – | –
AUAAUCACAUGAGGAUCACCCAUGUACCGAGCUAAAGCUACAUAGGAUAUGACAAGUAUAGCUUGUCAGAAGGGUGAGUCUCGC | – | – | 46.3 nM | 67.1 nM

Sequence | apparent Kd [1] | apparent Kd [2] | apparent Kd [3] | apparent Kd [4]
UUUAUUUAGGCAGGAUAUACAUGUAUAUAUAUUUCUUUAUAUCUUAUUACAUGAGGAUCACCCAUGUAGAAGGGCCUUAUUAUA | 17.3 nM | 23.6 nM | – | –
CGAUUUUUGAUCCGUUUUUUCUACAUGAGGAUCACCCAUGUGCAGGAUAUCGUGGUGUUUUACUACGAGAAGGGCAAUUUCACG | 84.8 nM | 198 nM | – | –
UUUGUACAUGAGGAUCACCCAUGUUAGGAUAUCUCGCCGUCGGCUUGCCGACGGUAUUAGAGAAGGGACAAGGG | 136 nM | 108 nM | – | –
CUCUUGUUAGGAUAUCAAACUGGCGGCGGAGCCGGCAGUAGUGAGAAGGGACAUGAGGAUCACCCAUGUAAGAA | 81.9 nM | 155 nM | – | –
CUUUUGUGAGGAUAUUCGUAGUAGAUAAAUAAAACUAUUACGGAGAAGGCACAUGAGGAUCACCCAUGUUCCUU | 16.7 nM | 54.5 nM | – | –
GUCACGAAUGUAGGAUAUCGAGUGGAAUACACUCGAGAAGGACAUGAGGAUCACCCAUGUACUAUGAAAGAUAAUAAACGUGAC | 14.9 nM | 19.5 nM | – | –
UCACGGGACUAAGGAUAUACAUGAACCAUUUUUGUAGAAGGUAGAAUGUUUGAUCAUAAACUAAACAUGAGGAUCACCCAUGUU | 23.4 nM | 21 nM | – | –
GUGUAGAUAGGAUAUGCUGGAAUCUAGCGAAGCUAGGUUCCACAUGAGGAUCACCCAUGUAGAAGGGUCUACAC | 200 nM | 54 nM | – | –
ACGAGUAAAGCAGGAUAUCUAUUGUCUCUGUAACAUGAGGAUCACCCAUGUAGAGAAGGGCUUAGUCAUACACUUCGAAGUUGC | 9.78 nM | 9.77 nM | – | –
GUGUAGUCAGGAUAUACAUAGGAAGAGAAGAGAAGAUAAGCACAUGAGGAUCACCCAUGUAGAAGGGACAGUGU | 65.1 nM | 70.7 nM | – | –
CGAUGACAAAGUCAUCGAUAACGAACAUGAGGAUCACCCAUGUAGGAUAUGCUACUCAAAGAGUAGCAGAAGGACAUGUGCCUU | 34.2 nM | 284 nM | – | –
GAAUAAUUGAUCCUUUUUUAUUACAUGAGGAUCACCCAUGUGCAGGAUAUCGAUUGUUUUAGUUUCGAGAAGGGCAAGAACUGU | 219 nM | 255 nM | – | –
GUAGCAUACCGAGGAUAUUCAGGGCUUAUAUAAACAUGAGGAUCACCCAUGUGGCGAAAGCCUAGGGAGAAGGCGGAAUGCUAC | – | – | 14.9 nM | 13.1 nM
GGUACUCAAAGAGUACUUGGUCGAACAUGAGGAUCACCCAUGUAGGAUAUGCAAAGCAAGAAGUAGCAGAAGGACAUGUGCAGC | 13.5 nM | 36.1 nM | – | –
CCAUGGCAUGUAGGAUAUCUCUGACAAAGUCAGAGAGAAGGACAUGAGGAUCACCCAUGUAAACCGAAAGGAACAUAGCCAUGG | 6.31 nM | 6.26 nM | – | –
AUAUGAAAGAUAGGAUAUACUGAGGUUGAAUGGGUAGAAGGAUCGAUAGUGGAGAAGACAUGAGGAUCACCCAUGUUGUGGAUU | – | – | 656 nM | 237 nM
ACUACUUAGUGAGGAUAUACAUAAUUUAUAACUGUAGAAGGCACAAACCUCAAUACAUGAGGAUCACCCAUGUUAUAUAUCUAA | 62.6 nM | 64.3 nM | – | –
AUUAGUAUCUAGGAUAUCUAGUACAUAGUAUCUAGAGAAGGAGAUACAUGAGGAUCACCCAUGUUCUGUGUUCU | 27.2 nM | 64.5 nM | – | –
